We go through five compounds from ChEMBL document CHEMBL1124569, “5-HT1A-receptor antagonism: N-alkyl derivatives of (R)-(-)-8,11-dimethoxynoraporphine” (J Med Chem, 1989).

Each structure is given as a SMILES string. The source made the active and inactive calls. No cut-off for these calls is given here.

One assay deals with T1, 5-hydroxytryptamine receptor 1A (Rattus norvegicus, UniProt P19327).
T1 sequence (P19327 whole entry): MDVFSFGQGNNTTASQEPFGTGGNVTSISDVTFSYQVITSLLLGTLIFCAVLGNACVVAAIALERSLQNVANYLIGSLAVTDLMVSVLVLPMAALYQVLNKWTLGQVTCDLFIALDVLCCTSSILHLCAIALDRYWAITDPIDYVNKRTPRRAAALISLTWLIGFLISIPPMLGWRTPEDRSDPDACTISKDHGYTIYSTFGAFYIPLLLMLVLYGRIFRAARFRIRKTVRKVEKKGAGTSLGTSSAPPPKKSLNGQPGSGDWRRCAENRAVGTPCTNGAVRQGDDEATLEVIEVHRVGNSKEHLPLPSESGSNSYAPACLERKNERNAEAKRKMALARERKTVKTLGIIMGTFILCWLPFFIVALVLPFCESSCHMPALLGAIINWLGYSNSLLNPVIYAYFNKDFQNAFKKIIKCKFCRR
Kind of assay: Binding affinity of compound against 5-hydroxytryptamine 1A receptor binding site using radioligand [3H]8-OH-DPAT.
Conditions: not given
`CCCN1CCc2cccc3c2[C@H]1Cc1c(OC)ccc(OC)c1-3` returned a Ki of 240 nM.

Regarding `COc1ccc(OC)c2c1C[C@@H]1c3c(cccc3-2)CCN1C`, the inhibition constant (Ki) is 8.6 nM.

In turn, `O=C(CCCN1CCC2(CC1)C(=O)NCN2c1ccccc1)c1ccc(F)cc1` [SPIPERONE] showed a Ki of 30 nM.

Another assay has as its system Felis catus. Briefly: Minimum effective dose administered intravenously for decrease in arterial pressure in cat heart. The following applies: Artery, iv, read-out: MED. The format is functional. In a few lines: (§1)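 Cats anesthetized with pentobarbital sodium (30 mg/kg ip), intubated and ventilated, with bilateral vagotomy and atropine sulfate 200 μg/kg. Compound given iv via femoral vein, doses up to 1 mg/kg. Femoral arterial pressure and heart rate were recorded continuously. The right postganglionic cardioaccelerator nerve was stimulated at 2 Hz, 5 ms, 20 V.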
As to `CCCN(CCC)C1CCc2cccc(O)c2C1` (stereo not drawn) [8-OH-DPAT], the minimal effective dose is 0.01 mg/kg.

In the case of `CCCN1CCc2cccc3c2[C@H]1Cc1c(OC)ccc(OC)c1-3`, the minimal effective dose is > 1 mg/kg.

Consider `COc1ccc(OC)c2c1C[C@@H]1c3c(cccc3-2)CCN1C`, for which the minimal effective dose was > 1 mg/kg.

On to `CN1CCc2cccc3c2[C@H]1Cc1ccc(O)c(O)c1-3` [APOMORPHINE], for which the minimal effective dose was found to be 0.01 mg/kg.

For the next assay, the system named is Felis catus. Kind of assay: Minimum effective dose administered intravenously for decrease in heart rate in cat. The settings on record: iv, read-out: MED. The format is functional. Summed up:
as §1
Turning to `CCCN(CCC)C1CCc2cccc(O)c2C1` (stereo not drawn) [8-OH-DPAT], the minimal effective dose came out at 0.01 mg/kg.

With `CCCN1CCc2cccc3c2[C@H]1Cc1c(OC)ccc(OC)c1-3`, the minimal effective dose was > 1 mg/kg.

On to `COc1ccc(OC)c2c1C[C@@H]1c3c(cccc3-2)CCN1C`, for which the minimal effective dose was > 1 mg/kg.

As to `CN1CCc2cccc3c2[C@H]1Cc1ccc(O)c(O)c1-3` [APOMORPHINE], the minimal effective dose was determined as 0.01 mg/kg.

The target in another assay is D(2) dopamine receptor (Rattus norvegicus, UniProt P61169). Briefly: Binding affinity of compound against Dopamine receptor D2 binding site using radioligand [3H]spiperone.
Chain of D(2) dopamine receptor (P61169 whole entry): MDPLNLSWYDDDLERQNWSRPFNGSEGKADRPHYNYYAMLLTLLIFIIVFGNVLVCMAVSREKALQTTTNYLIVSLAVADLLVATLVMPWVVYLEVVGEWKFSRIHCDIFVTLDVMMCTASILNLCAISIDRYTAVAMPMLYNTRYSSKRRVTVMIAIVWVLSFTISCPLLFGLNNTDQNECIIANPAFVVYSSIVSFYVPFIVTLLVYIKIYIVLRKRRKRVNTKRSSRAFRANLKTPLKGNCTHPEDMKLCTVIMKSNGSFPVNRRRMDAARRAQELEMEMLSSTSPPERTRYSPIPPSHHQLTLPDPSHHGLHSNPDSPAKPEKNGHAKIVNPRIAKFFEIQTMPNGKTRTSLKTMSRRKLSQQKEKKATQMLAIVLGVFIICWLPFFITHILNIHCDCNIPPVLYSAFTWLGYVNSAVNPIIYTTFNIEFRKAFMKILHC
Conditions: not given
On to `CCCN(CCC)C1CCc2cccc(O)c2C1` (stereo not drawn) [8-OH-DPAT], for which the affinity, expressed as Ki, was 3500 nM.

Consider `CCCN1CCc2cccc3c2[C@H]1Cc1c(OC)ccc(OC)c1-3`, for which the inhibition constant (Ki) came out at 770 nM.

`COc1ccc(OC)c2c1C[C@@H]1c3c(cccc3-2)CCN1C` had a Ki of 210 nM.

The species entered for a further assay is Rattus norvegicus. Kind of assay: Ability of compound to induce behavioral changes in rat. The format is functional. The following applies: read-out: MED. Summed up: (§2)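 Rats dosed subcutaneously and observed for locomotor activity and serotonin syndrome signs (flat body posture, forepaw extension and padding, abducted hindlimbs, forebody tremor). Antagonism was tested by giving the compound 15 min before subcutaneous 8-OH-DPAT.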
Turning to `CCCN(CCC)C1CCc2cccc(O)c2C1` (stereo not drawn) [8-OH-DPAT], the minimal effective dose amounted to 0.5 mg/kg.

In the case of `COc1ccc(OC)c2c1C[C@@H]1c3c(cccc3-2)CCN1C`, the minimal effective dose amounted to 5 mg/kg.

`CN1CCc2cccc3c2[C@H]1Cc1ccc(O)c(O)c1-3` [APOMORPHINE]: the minimal effective dose came to 1 mg/kg.

For another assay, the species on record is Rattus norvegicus. Briefly: Ability of compound to induce behavioral changes in rat; Not active. The format is functional, organism-based.
Conditions: not given
Summed up:
as §2
`CCCN1CCc2cccc3c2[C@H]1Cc1c(OC)ccc(OC)c1-3`: the MED result was “inactive”.

The Ki is a measure of affinity in units of concentration, obtained from inhibition or displacement. Low readings indicate tighter binding, high ones weaker binding.
